# Assay results collected from several papers.
# Lines come from different studies, so protocols differ.
# Target: Calcium/calmodulin-dependent protein kinase type II subunit gamma (CAMK2G, Homo sapiens, UniProt Q13555)
Structure (SMILES),effect on,action,technique,concentration,setting,endpoint,result
CN1CCN(C(=O)c2ccc(NC(=O)Nc3ccc(N(C)c4ccnc(Nc5ccc(CS(C)(=O)=O)cc5)n4)cc3)cc2)CC1,binding,,,1 µM,,remaining binding,100%
CC(C)S(=O)(=O)c1ccc2nccc(Nc3ccc4sc(C5CCCC5)nc4c3)c2c1,enzyme activity,inhibitor,,1 µM,,activity vs control,104%
CC#CC(=O)N1CCC[C@H]1c1nc(-c2ccc(C(=O)Nc3ccccn3)cc2)c2c(N)nccn12,enzyme activity,inhibitor,,1 µM,,inhibition,0%
C1=C/COCc2cc(ccc2OCCN2CCCC2)Nc2nccc(n2)-c2cccc(c2)COC/1,binding,,,0.1 µM,,remaining binding,89%
CO[C@@H]1[C@H](N(C)C(=O)c2ccccc2)C[C@H]2O[C@]1(C)n1c3ccccc3c3c4c(c5c6ccccc6n2c5c31)C(=O)NC4,enzyme activity,inhibitor,,1 µM,,inhibition,90%
CCCCC(=O)Nc1ccc(-c2ccc3ncn(CCC)c(=O)c3c2)cn1,binding,,competition with immobilised ligand,0.5 µM,,remaining binding,100%
Cc1cc(O)c(-c2ccc([C@@H](C)CN(C)C)cc2)c2c1[nH]c(=O)c1sccc12,cell-free assay,inhibitor,,0.1 µM,lysate,inhibition,-11.1%
C[C@H]1CC[C@H](n2c3cnccc3c3cnc(Nc4ccc5c(n4)CCN(C(=O)CO)C5)nc32)CC1,binding,,,1 µM,,remaining binding,40%
